Measured values from PubChem BioAssay AID623918 (The Scripps Research Institute Molecular Screening Center, 2012).

Test system: E. coli V66 Hfr conjugation, recombinant frequency by colony plating
Assay: inhibitors of RecBCD-driven recombination, late-stage follow-up, counter-screen for AddAB inhibitor project, colony formation, V66 E. coli, provider lab (AID 623918)
Outline: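 test system = E. coli conjugation, F- recipient cells mated with Hfr donor cells | detection = colony counting after differential plating for His+ StrR recombinants, viability on non-selective plates | schedule = 1 h recipient growth, 30 min mating, 1.5 h compound exposure | controls = DMSO-only treated culture as reference | compound = 5 doses, 0.03–100 µM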

O=C(Nc1ncccn1)c1ccc([N+](=O)[O-])o1
IC50: 30 nM

CCn1cc(C(=O)O)c(=O)c2cnc(N3CCN(C(=S)Nc4cccc(C(F)(F)F)c4)CC3)nc21
IC50: 100 nM

C=CCn1c(Sc2ncc([N+](=O)[O-])s2)n[nH]c1=O
IC50: < 1000 nM

CCn1cc(C(=O)O)c(=O)c2cnc(N3CCN(C(=S)Nc4ccccc4C(F)(F)F)CC3)nc21
IC50: < 1000 nM

O=C(NCc1cccnc1)c1ccc([N+](=O)[O-])o1
IC50: < 100 nM

CCn1cc(C(=O)O)c(=O)c2cc(F)c(N3CCN(C(=S)Nc4cccc(C(F)(F)F)c4)CC3)cc21
IC50: < 1000 nM

CCn1cc(C(=O)O)c(=O)c2cnc(N3CCNCC3)nc21
IC50: < 100 nM
